# Compound activity: PubChem, several laboratories
# Compounds with a hit are over-represented: about 2.5% of the library has one in this group of screens.
# NLRP3 yeast inh: blocks the NALP3 inflammasome reconstituted in yeast; Yeast reconstituted NLRP3/ASC/caspase-1, beta-gal luminescence, 24 h; inhibition, % at 10 µM; 0.39% of 330,000 active;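 active means inhibition of 50% or more; inactive means inhibition below 50%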;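 further: plate controls were induced DMSO wells for no effect and uninduced yeast grown without galactose for full effect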
# MC4R antag cAMP: human MC4R antagonism in cAMP assay; P32245; MC4R-expressing cells, MTII-stimulated cAMP, LANCE TR-FRET; inhibition, % at 6.5 µM; 0.48% of 360,000 active; AID 540295;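 active means inhibition above its plate's cutoff, the mean of tested wells on that plate plus 3 SD, cut at about 29% in these data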;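 further: 0% = Melanotan II alone and 100% = Melanotan II plus saturating MCL0020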
# Target sequence (P32245 whole entry, looked up): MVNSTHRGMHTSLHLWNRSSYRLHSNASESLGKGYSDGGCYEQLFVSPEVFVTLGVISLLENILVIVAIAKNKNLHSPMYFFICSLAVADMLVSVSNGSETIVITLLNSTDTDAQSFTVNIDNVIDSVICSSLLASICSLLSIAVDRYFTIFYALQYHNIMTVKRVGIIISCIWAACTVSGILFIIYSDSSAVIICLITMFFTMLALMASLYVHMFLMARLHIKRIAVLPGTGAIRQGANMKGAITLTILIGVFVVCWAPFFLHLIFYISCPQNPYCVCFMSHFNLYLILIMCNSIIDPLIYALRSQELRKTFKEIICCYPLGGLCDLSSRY
#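 System: U2OS-MC4R stable cell line; Technique: Eu-cAMP/anti-cAMP TR-FRET, emission 671 nm; Repeats: single well per compound; Also added: Melanotan II; Dosing: one concentration, 6.5 µM nominal; Schedule: 30-min compound, 1-h challenge, 1-h detection, room temperature.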
# Tb MetRS inh: Trypanosoma brucei MetRS inhibition; purified T. brucei MetRS, ATP depletion, Kinase-Glo luminescence; inhibition, % at 11.9 µM; 0.4% of 360,000 active;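 active means inhibition above a per-plate cutoff of the control wells' mean inhibition plus 3 SD, cut at about 5.5% in these data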;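 further: 0% = DMSO wells median and 100% = median of wells with control inhibitor compound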
#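 System: purified T. brucei MetRS enzyme / Detection: Kinase-Glo luciferase luminescence reporting remaining unconsumed ATP / Medium: HEPES buffer with MgCl2, KCl, DTT, spermine, BSA, pyrophosphatase / Replication: singlicate, one well per compound / Evaluation: percent inhibition relative to median high and low control wells / Schedule: 2 h aminoacylation at 25 °C after 15 min preincubation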
# MC4R barr agon: agonists of human melanocortin 4 receptor (MC4R) beta-arrestin. P32245. U2OS MC4R beta-arrestin complementation, luminescence; percent of melanotan II response, DMSO zero. activation, % at 8.9 µM. 0.98% of 360,000 active;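 active means activation above a per-plate cutoff, the mean activation of sample wells on that plate plus 3 SD, cut at about 8% in these data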
# Bfl-1 A1 inh: inhibitors of the anti-apoptotic protein A1, read as caspase activation; caspase activation, % (concentration not given with the values); 0.066% of 330,000 active; MEF A1-2A-BIM cells, Caspase-Glo 3/7 luminescence, 3 h; percent of clofoctol response, vehicle zero; AID 2462;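 active means over half of replicate activation scores above 10%, or exactly half above 10 with the replicate mean above 10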
# NALP1 inh: blocks the NALP1 inflammasome reconstituted in yeast; S. cerevisiae NALP1/ASC/caspase-1 growth, X-gal OD620, 72 h; inhibition, % at 10 µM; 0.61% of 280,000 active; AID 2071; in the data active means inhibition mostly above about 24%, no sharp cut-off; inactive means mostly below about 32%
# TbMetRS confirm: Trypanosoma brucei MetRS inhibition confirmed; 93% of 1,400 active; inhibition, % at 11.9 µM; AID 624412; shares compounds with Tb MetRS inh; T. brucei MetRS enzyme, luminescence (ATP depletion); in the data active means inhibition above about 7%
# Jurkat cytotox: Jurkat T cell cytotoxicity for MetRS hits. shares compounds with Tb MetRS inh. Jurkat cells viability, ATP luminescence. inhibition, % at 8.3 µM. 12% of 1,400 active. AID 624413; in the data active means inhibition above about 15%;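 further: 0% = vehicle and 100% = reference inhibitor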
# Tb MetRS inh FP: orthogonal test for Trypanosoma brucei MetRS inhibitors | inhibition, % at 11.9 µM | purified T. brucei MetRS, fluorescence polarization | AID 651607 | 44% of 1,400 active | shares compounds with Tb MetRS inh; in the data active means inhibition above about 17%;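 further: 0% = vehicle wells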
# * = called active by the depositor; . = not tested or not shown.
SMILES,NLRP3 yeast inh,MC4R antag cAMP,Tb MetRS inh,MC4R barr agon,Bfl-1 A1 inh,NALP1 inh,TbMetRS confirm,Jurkat cytotox,Tb MetRS inh FP
Cc1cc(C)cc(NC(=O)COC(=O)c2cccc(S(=O)(=O)N3CCCCC3)c2)c1,14,3,0,-4,0,.,.,.,.
CN1CCN(c2ccc(-c3cc(NC=O)c4ncc(-c5ccccc5)n4c3)cc2)CC1,.,4,0,-2,.,.,.,.,.
CC(OC(=O)C1=Cc2ccccc2OC1)C(=O)NCc1ccco1 (stereo not drawn),9,-1,0,0,1,11,.,.,.
O=C(OCC(=O)c1c[nH]c2ccccc12)c1ccc(OC(F)F)cc1,.,0,12*,4,.,.,31*,4,29*
O=[N+]([O-])c1ccc(OCc2cnc(Cl)s2)c([N+](=O)[O-])c1,-3,7,6.7*,-2,1,5,18*,1,16
O=C(NCc1ccc(F)cc1F)[C@@H]1CCCN1C(=O)[C@@H]1CCCN1,.,.,-2,.,.,.,.,.,.
Cc1ccc(NC(=O)CN(C)C(=O)c2ccc(-n3cncn3)c([N+](=O)[O-])c2)cc1,16,1,10*,0,0,.,38*,-1,16
CN(C)C(=O)Nc1ccccc1CC[N+](=O)[O-],5,4,-1,2,1,-4,.,.,.
COc1cc(OC)cc(C(=O)NNC(=O)c2ccc(-n3cncn3)c([N+](=O)[O-])c2)c1,-2,11,6.0*,2,0,.,31*,3,17*
CC(C)Cc1nnc(NC(=O)Nc2ccccc2)s1,-23,6,16*,6,0,24,32*,-4,11
Cc1ccccc1-c1cccc([C@@H]2C[C@H]3[C@H](CON3C)CN2C(=O)C(C)(C)C)c1,.,5,-1,1,.,.,.,.,.
Cc1cc(SCC(=O)N/N=C/c2ccc(O)c(O)c2O)c(C)cc1Br,7,10,76*,3,1,-11,103*,56*,84*
CSc1ccc(Cl)c(C(=O)NCCOc2cc(C)ccc2C(C)C)c1,18,-1,-1,2,1,-8,.,.,.
Cc1cc(C)cc(N(CC(=O)Nc2ccc(Br)cc2)S(=O)(=O)c2c(C)[nH]c(=O)[nH]c2=O)c1,1,-5,49*,-4,2,-15,76*,-1,45*
COc1ccc(C)cc1-n1nnnc1SCC(=O)NC1CC1,17,1,0,-2,1,.,.,.,.
N#Cc1ccc(CSc2nnc(Nc3ccccc3)s2)cc1,6,-2,52*,0,-1,-10,64*,-1,39*
O=C1C=C(c2ccccc2)OC2(CCCC2)O1,-2,2,0,-1,1,.,.,.,.
Cc1cc(C(=O)OCC(=O)Nc2ccccc2C#N)c(C)o1,-1,3,0,-2,.,.,.,.,.
Clc1ccc2nc(C3CCN(Cc4ccccc4)CC3)[nH]c2c1,6,1,11*,-1,-1,3,9.8*,4,4
Cc1[nH]n(-c2ccccc2)c(=O)c1C=NC1CCCCC1,-11,-9,0,-2,0,6,.,.,.
COc1ccc(C2/C(=C(/O)c3ccccc3)C(=O)C(=O)N2c2ccccn2)cc1OC (stereo not drawn),11,-6,-1,-2,0,9,.,.,.
CN(c1ccccc1)S(=O)(=O)c1cccc(NC(=O)c2cc3ccccc3oc2=O)c1,6,8,0,-2,-1,.,.,.,.
COC(=O)/C(=C\Nc1ccc(OC)cc1)NC(=O)c1ccc(Cl)cc1Cl,16,-3,20*,-2,1,18,57*,7,30*
Nc1ccc(N2CCOCC2)c2nonc12,24,-5,26*,-3,0,0,4,-5,1
Cc1ccc2[nH]c(=O)c(CN(Cc3cccs3)Cc3nnnn3Cc3ccccc3)cc2c1,30,9,9.1*,-1,1,2,21*,5,14
SMILES,NLRP3 yeast inh,MC4R antag cAMP,Tb MetRS inh,MC4R barr agon,Bfl-1 A1 inh,NALP1 inh,TbMetRS confirm,Jurkat cytotox,Tb MetRS inh FP
COc1ccc(-c2cc(C(=O)OCC(=O)Nc3ccc4c(c3)OCO4)c3ccccc3n2)cc1,19,3,0,2,-3,12,.,.,.
O=C(Cc1ccc(Cl)c(Cl)c1)Nc1cccc(S(=O)(=O)N2CCOCC2)c1,8,5,59*,-2,1,8,76*,0,65*
O=C(O)c1cccc2c1/C(=N/Nc1ccc([N+](=O)[O-])cc1[N+](=O)[O-])c1ccccc1-2,8,10,0,-1,0,7,.,.,.
C[C@@H]1CN([C@@H](C)CO)C(=O)c2cc(NC(=O)Nc3ccccc3)ccc2O[C@@H](C)CCCCO[C@H]1CN(C)C(=O)Nc1ccc(C(F)(F)F)cc1,.,8,18*,0,.,.,22*,3,15
Cc1c(C(=O)N2CCCCCC2)c(S(=O)(=O)Nc2ccc(F)cc2)c(C)n1C,13,-2,0,-1,1,4,.,.,.
CN(C(=O)c1ccccc1-c1ncc[nH]1)C1CCCN(Cc2ccccc2F)C1 (stereo not drawn),11,4,-1,-2,0,6,.,.,.
O=C(c1c[nH]c2ccccc12)C(Cl)c1ccccc1 (stereo not drawn),33,16,25*,-1,3,45*,45*,45*,23*
O=C(N/N=C/c1ccc(-c2ccc(S(=O)(=O)Nc3ncccn3)cc2)o1)c1cc2ccccc2cc1O,8,-4,6.8*,-2,0,8,30*,-4,27*
COc1ccccc1-c1ncn(Cc2cccc(-c3ccccc3)c2)c1-c1cc(C)cc(C)c1,.,.,0,.,.,.,.,.,.
CCCCCCn1ccc(=N)cc1,23,3,0,-1,-1,23,.,.,.
